From PubChem BioAssay
Hits are enriched below; roughly 3.1% of the tested compounds scored in any of these assays.
Calb FLC – affects C. albicans growth with fluconazole; AID 1979; growth inhibition, % (no concentration beside the values); actives 0.57% (n = 300,000); C. albicans CaCi-2 (fluconazole-resistant clinical isolate) + fluconazole, Alamar Blue growth, 48 h;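 active = growth inhibition above about 58% in most replicates, limit read from the data, passing the limit was not always enough; inconclusive = exactly half the replicates above a set limit; inactive = most replicates below a set limit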;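 note: all wells also contain fluconazole at 8 µg/ml as a sub-toxic cotreatment; 0% = median of DMSO wells and 100% = median of geldanamycin control wells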
A1 inh – inhibitors of the anti-apoptotic protein A1, read as caspase activation; MEF A1-2A-BIM cells, Caspase-Glo 3/7 luminescence, 3 h; percent of clofoctol response, vehicle zero; caspase activation, % (concentration not given with the values); actives 0.066% (n = 330,000); AID 2462;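 active = over half of replicate activation scores above 10%, or exactly half above 10 with the replicate mean above 10; inconclusive = replicate mean below 10 yet half the replicates above 10; inactive = over half of replicates below 10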
TAG inh – reduces triacylglycerol accumulation in H9c2 cells. actives 0.66% (n = 230,000). AID 651582. inhibition, % at 12.5 µM. Nile Red lipid (TAG) fluorescence; cells loaded with 200 µM oleic acid;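 active = pattern-corrected inhibition of lipid staining of at least 50% with the nuclear-stain viability signal not falling by more than 50%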;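 note: 0% = DMSO wells and 100% = triacsin C control wells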
Beta cell apopt – blocks beta cell apoptosis; INS-1E cytokine-induced death, ATP luminescence, 48 h; percent of positive-control rescue, neutral wells zero; protection from apoptosis, % (test concentration not listed); actives 0.8% (n = 300,000); AID 435005;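 active = Every replicate reaches about 75%, or at least half do and their mean reaches it too, limit read from the data; inconclusive = At least half of replicates reach the limit but their mean does not; inactive = Under half of replicates reach the limit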;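 note: 0% = cytokine-treated negative control wells and 100% = positive control rescue; higher means more ATP so stronger rescue from cytokine killing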
T cruzi repl – T. cruzi replication inhibition. actives 1.4% (n = 300,000). T. cruzi beta-gal in NIH3T3, luminescence, 90 h. AID 1885. inhibition, % (test concentration not listed);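 active = mean inhibition across valid replicates above about 55%, limit read from the data; inconclusive = mean below that limit but half or more replicates reach it; inactive = mean below it, under half of replicates reach it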;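 note: signal also drops with host cell toxicity which is not excluded here; 0% = plate median of DMSO wells and 100% = zero luminescence signal; higher percent means less beta-gal luminescence so fewer parasites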
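assay system = mouse NIH/3T3 fibroblasts infected with β-gal-expressing T. cruzi Tulahuen C4 | input = 5,000 NIH/3T3 host cells per well | buffer or medium = DMEM plus 2% FBS | timing = 3 h host attachment, then at least 90 h co-culture | measured by = GalScreen luminescence, 60 min | evaluation = luminescence reflecting intracellular parasite burden, expressed as percent inhibition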
CSC inhib – cancer stem cell inhibition | cancer stem cell-like cells viability, luminescence | AID 2717 | inhibition, % at 7.5 µM | actives 1.1% (n = 300,000); in the data active = inhibition above about 75%; inconclusive = no clear call, values can overlap the other calls; tested in HMLE shEcad cells
* marks the source's active call; other numbers are inactive results; u = inconclusive; x = not tested or not shown.

SMILES | Calb FLC | A1 inh | TAG inh | Beta cell apopt | T cruzi repl | CSC inhib
CN1CCN(c2ccc(CNS(=O)(=O)Cc3cccc(C(F)(F)F)c3)cc2)CC1 | 10 | 0 | -13 | 86* | -3 | 44
Nc1c(C(=O)Nc2ccc(Cl)c(C(=O)O)c2)sc2nc3c(cc12)CCCC3 | 1 | 1 | 15 | -8 | -1 | 5
Cc1cccc(/C=N/NC(=O)c2c(-c3ccccc3)noc2C)c1O | -20 | 0 | 14 | 92* | 52 | -12
COc1ccc(C(CCN2CCOCC2)c2c(OC)cc(OC)c3c(C)cc(=O)oc23)cc1 (stereo not given) | 5 | 0 | 9 | 3 | -9 | -1
CC(CCC(=O)O)C1CC[C@H]2C3CCC4CC(=O)CCC4(C)[C@H]3CC(=O)C12C (stereo not given in full) | -3 | 0 | x | 3 | 17 | -5
CCN1CCN(CC(=O)N2CCCC(C(=O)c3ccc(Oc4ccccc4)cc3)C2)CC1 (stereo not given) | -20 | -1 | -6 | 3 | 72* | -11
COc1ccc(NS(=O)(=O)c2ccc(-c3coc(C)n3)cc2)cc1 | 48 | -1 | x | 5 | 14 | 9
NC(N)=N/N=C/c1ccc(Br)cc1 | 4 | 0 | x | 8 | 67* | 39
Cc1cc(OCC(=O)N(Cc2ccccc2)C2CCS(=O)(=O)C2)ccc1Cl (stereo not given) | 15 | 0 | x | -7 | 4 | -22
O=C(CSc1nc2ccc(Nc3nc(N4CCOCC4)nc(N4CCOCC4)n3)cc2s1)N1CCOCC1 | 9 | 1 | x | 8 | 30 | 2
O=C(O)CSc1cc(NS(=O)(=O)c2ccc(Cl)cc2)c2ccccc2c1O | 58 | 1 | x | 9 | -2 | 34
CCCC1(c2ccccc2)NC(=O)N(CC(=O)Nc2cc(C)ccc2OC)C1=O (stereo not given) | 1 | 0 | x | 93* | 16 | -19
O=C(Oc1ccc(C(=S)N2CCOCC2)cc1Cl)c1ccccc1F | -5 | 1 | x | 4 | -10 | -5
CCOC(=O)c1c(C)nsc1NC(=O)C1CCCCC1 | 1 | 0 | x | -6 | 1 | 12
CCC(C)NCCOCCOc1ccc(Cl)cc1Br (stereo not given) | -4 | -1 | 9 | -5 | 72* | 12
O=C(Nc1ccc(N2CCN(C(=O)c3ccccc3)CC2)cc1)c1ccc([N+](=O)[O-])o1 | 3 | x | 95 | x | 45 | x
Nc1c(C(=O)Nc2ccc(S(=O)(=O)N3CCCC3)cc2)sc2nc3ccc(OC(F)(F)F)cc3cc12 | 20 | 15* | x | 98* | 39 | 32
COc1ccc(-c2cccc([C@H]3[C@@H]4C=CCC[C@@]4(C)C(=O)N3Cc3ccccc3)c2)cc1 | 3 | 1 | -12 | -18 | 35 | 82*
O=C(/C=C/NNC(=O)c1ccccc1)c1ccc([N+](=O)[O-])cc1 | u | -1 | 25 | 95* | 61* | 20
Nc1[nH]c(=O)nc2snnc12 | x | x | 1 | x | x | x
O=C(N=Nc1c(O)[nH]c2ccc(Br)cc12)c1cc(-c2cccs2)nc2ccccc12 | 2 | x | 26 | x | 56* | x
O=C(/C=C/c1ccc2c(c1)OCO2)NCCSCc1c(Cl)cccc1Cl | -8 | -1 | x | -1 | 15 | 98*
O=C(/C=C1\NC2(CCCC2)Cc2ccccc21)C(=O)N/N=C/c1ccccc1O | 95* | 0 | x | x | 51 | x
O=C(N/N=C/c1cc([N+](=O)[O-])ccc1O)c1ccc2c(c1)OCCO2 | 23 | -10 | x | 105* | -16 | 11
CCS(=O)c1ccccc1C(=O)OCC(=O)Nc1ccc2ccccc2c1 (stereo not given) | x | 1 | 3 | -5 | x | -4
SMILES | Calb FLC | A1 inh | TAG inh | Beta cell apopt | T cruzi repl | CSC inhib
O=C(NCc1ccco1)C12CC3CC(CC(C3)C1)C2 | -9 | 1 | x | -7 | -4 | 5
CC(=O)Oc1c(C)cc(Cl)cc1C(=O)Nc1ccc([N+](=O)[O-])cc1Cl | x | -8 | -15 | 106* | 48 | 120*
O=C(NCc1cn(-c2ccccc2)nc1-c1ccccc1)c1cc([N+](=O)[O-])cc([N+](=O)[O-])c1 | 9 | 0 | 14 | 10 | 62* | -4
Cc1cc(=O)n2[nH]c(C)c(-c3ccccc3)c2n1 | 13 | 0 | -2 | -11 | -21 | -14
Oc1nc(Nc2cccc(Cl)c2)sc1/C=C1\C=Nc2ccccc21 | -1 | -1 | x | -3 | -5 | 109*
COc1cc(CNc2ccc(N3CCN(C(C)=O)CC3)cc2)ccc1OCc1ccc(F)cc1 | 1 | -1 | 3 | 6 | -46 | 52
